In ChEMBL document CHEMBL1124508, “E-ring desoxy analogues of etoposide” (J Med Chem, 1989):
Values after ≈ are worked out from the molar mass of the structure shown.

Key:
[1] = system: B16-F10; experiment: The inhibition concentration of B16-F10 cell growth after 72 hours; format: functional, cell-based; details: Mus musculus, B16-F10, 72 h
Procedure, shortened: (§1)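 Panel of human colon lines (HCT-116, etoposide sensitive; HCT/VP35, acquired-resistant; MOSER, inherently resistant) and mouse melanoma B16-F10. Viability is read by crystal violet protein stain, or by XTT vital stain for some HCT/VP35 and HCT-116 runs. IC50 is the dose reducing cell growth by 50% after 72 h versus controls. Values are averages of at least two runs.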

[2] = system: HCT cell line; experiment: The inhibition concentration against etoposide resistant HCT/VP35 cell growth after 72 hours; format: functional, cell-based; details: Homo sapiens; procedure, shortened: as §1
[3] = species: Homo sapiens; experiment: The inhibition concentration of MOSER cell growth after 72 hours; format: functional; procedure, shortened: as §1
[4] = system: Mus musculus; experiment: Anti-P388 Leukemia activity administered 150 mg/kg intraperitoneally, expressed as percent of the median survival time; format: functional; details: route intraperitoneal
Procedure, shortened: (§2)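 P388 leukemia-bearing mice given drug ip on days 1 and 5, with dose expressed per injection. T/C is the median survival time of treated mice as a percent of saline-treated controls. Long-term survivors are mice alive out of total on day 30, when the experiment ended.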

[5] = system: Mus musculus; experiment: Anti-P388 Leukemia activity administered 30 mg/kg intraperitoneally, expressed as percent of the median survival time; format: functional; details: route intraperitoneal; procedure, shortened: as §2
[6] = Inhibitory selectivity against HCT/VP35 and HCT116 cell growth after 72 hours; format: functional, HCT-116
Procedure, shortened: (§3)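 Ratio of the HCT/VP35 IC50 to the HCT-116 IC50, as a measure of overcoming acquired etoposide resistance. The IC50 is the dose giving 50% growth reduction after 72 h versus controls, read by crystal violet or XTT stain. Values are averages of at least two runs.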

[7] = system: B16-F10; experiment: In vitro inhibitory concentration against B16-F10 cell growth after 72 hours; format: functional, cell-based; details: Mus musculus, B16-F10, 72 h; procedure, shortened: as §1
[8] = system: HCT-116; experiment: In vitro inhibitory concentration against etoposide sensitive HCT116 cell growth after 72 hours; format: functional, cell-based; details: Homo sapiens, HCT-116, 72 h; procedure, shortened: as §1
[9] = system: HCT cell line; experiment: In vitro inhibitory concentration against etoposide resistant HCT/VP35 cell growth after 72 hours; format: functional, cell-based; details: Homo sapiens; procedure, shortened: as §1
[10] = species: Homo sapiens; experiment: In vitro inhibitory concentration against MOSER cell growth after 72 hours; format: functional; procedure, shortened: as §1
[11] = system: Mus musculus; experiment: Percent median survival time (T/C) of mice when administered intraperitoneally at dose 20 mg/kg; format: functional; details: route intraperitoneal; procedure, shortened: as §2
[12] = system: Mus musculus; experiment: Percent median survival time (T/C) of mice when administered intraperitoneally at dose 40 mg/kg; format: functional; details: route intraperitoneal; procedure, shortened: as §2
[13] = system: Mus musculus; experiment: Percent median survival time (T/C) of mice when administered intraperitoneally at dose 80 mg/kg; format: functional; details: route intraperitoneal; procedure, shortened: as §2
[14] = system: Mus musculus; experiment: Number of long time survivors (mice alive/total) when administered intraperitoneally at dose 60 mg/kg when tested in 4 mice; format: functional; details: route intraperitoneal; procedure, shortened: as §2
[15] = system: Mus musculus; experiment: Number of long time survivors (mice alive/total) when administered intraperitoneally at dose 80 mg/kg when tested in 4 mice; format: functional; details: route intraperitoneal; procedure, shortened: as §2
[16] = system: Mus musculus; experiment: Maximum percent median survival time of mice when administered intraperitoneally at dose 60 mg/kg; format: functional; details: route intraperitoneal
[17] = system: HCT-116; experiment: The inhibition concentration against etoposide sensitive HCT116 cell growth after 72 hours; format: functional, cell-based; details: Homo sapiens, HCT-116, 72 h; procedure, shortened: as §1
[18] = system: Mus musculus; experiment: Anti-P388 Leukemia activity administered 200 mg/kg intraperitoneally, expressed as percent of the median survival time; format: functional; details: route intraperitoneal; procedure, shortened: as §2
[19] = system: Mus musculus; experiment: Anti-P388 Leukemia activity administered 50 mg/kg intraperitoneally, expressed as percent of the median survival time; format: functional; details: route intraperitoneal; procedure, shortened: as §2
[20] = Inhibitory selectivity against HCT/VP35 and HCT116 cell growth after 72 hr IC50 value for etoposide in the parenthesis; format: functional, HCT-116; procedure, shortened: as §3
[21] = system: Mus musculus; experiment: Percent median survival time (T/C) of mice when administered intraperitoneally at dose 120 mg/kg; format: functional; details: route intraperitoneal; procedure, shortened: as §2

COc1cc(OC)cc([C@@H]2c3cc4c(cc3[C@@H](O[C@@H]3O[C@@H]5CO[C@@H](C)O[C@H]5[C@H](O)[C@H]3O)[C@H]3COC(=O)[C@H]23)OCO4)c1
IC50 [1]: 25 µg/mL (≈ 43.7 µM)
IC50 [2]: 3.4 µg/mL (≈ 5.94 µM)
IC50 [3]: 45.5 µg/mL (≈ 79.5 µM)
T/C [4]: 175
T/C [5]: 125
Selectivity [6]: 0.47

COc1cc([C@@H]2c3cc4c(cc3[C@@H](O[C@@H]3O[C@@H]5CO[C@@H](C)O[C@H]5[C@H](O)[C@H]3O)[C@H]3COC(=O)[C@H]23)OCO4)ccc1O
IC50 [7]: 20.1 µg/mL (≈ 36 µM)
IC50 [8]: 15.4 µg/mL (≈ 27.6 µM)
IC50 [9]: 5.4 µg/mL (≈ 9.67 µM)
IC50 [10]: 46.5 µg/mL (≈ 83.3 µM)
T/C [11]: 190
T/C [12]: 245
Selectivity [6]: 12.3

COC1=CC([C@@H]2c3cc4c(cc3[C@@H](O[C@@H]3O[C@@H]5CO[C@@H](C)O[C@H]5[C@H](O)[C@H]3O)[C@H]3COC(=O)[C@@H]32)OCO4)=CC(=O)C1=O
T/C [12]: 274
T/C [13]: >621
LTS [14]: 2
LTS [15]: 3
Max T/C [16]: >595

C[C@@H]1OC[C@H]2O[C@@H](O[C@@H]3c4cc5c(cc4[C@@H](c4ccc(O)cc4)[C@H]4C(=O)OC[C@@H]43)OCO5)[C@H](O)[C@@H](O)[C@@H]2O1
IC50 [1]: 43.4 µg/mL (≈ 82.1 µM)
IC50 [17]: 62.7 µg/mL (≈ 119 µM)
IC50 [2]: 85.1 µg/mL (≈ 161 µM)
IC50 [3]: 42.9 µg/mL (≈ 81.2 µM)
T/C [18]: 175
T/C [19]: 145
Selectivity [20]: 1.4

COc1cc([C@@H]2c3cc4c(cc3[C@@H](O[C@@H]3O[C@@H]5CO[C@@H](C)O[C@H]5[C@H](O)[C@H]3O)[C@H]3COC(=O)[C@H]23)OCO4)cc(OC)c1O [ETOPOSIDE]
T/C [21]: 447
